Laboratory results from article PMC11310375 (EJNMMI Radiopharmacy and Chemistry, 2024).
Square brackets hold non-standard residues; d marks the D form. Peptide text beside a SMILES is read from it. * marks the point of attachment. AspCH2OCO(5-Me-thien-2-yl) = Cc1ccc(C(=O)OCC(=O)[C@H](CC(=O)O)N*)s1; Phe(F5) = N[C@@H](Cc1c(F)c(F)c(F)c(F)c1F)C(=O)O; X5 = Cc1cccc(C)c1C(=O)OCC(=O)[C@@H](CC(=O)O)N*; X4 = Cc1ccc(C(=O)OCC(=O)[C@@H](CC(=O)O)N*)s1; d(β3hL) = CC(C)C[C@@H](N)CC(=O)O; 3Pal = N[C@@H](Cc1cccnc1)C(=O)O; d3Pal = N[C@H](Cc1cccnc1)C(=O)O; X3 = O=C(CCCc1cn(CCF)nn1)*; X1 = O=C(Cn1cc(CCCF)nn1)*; Ahx = NCCCCCC(=O)O

Experiments:
Experiment in all cases: Biochemical inhibition assay, kinact/Ki with AMAC substrate
caspase-9 = molecular target: T1, caspase-9 (Homo sapiens, UniProt P55211); details: read-out: kinact/Ki C9
T1 sequence (P55211 1-315 limits assumed): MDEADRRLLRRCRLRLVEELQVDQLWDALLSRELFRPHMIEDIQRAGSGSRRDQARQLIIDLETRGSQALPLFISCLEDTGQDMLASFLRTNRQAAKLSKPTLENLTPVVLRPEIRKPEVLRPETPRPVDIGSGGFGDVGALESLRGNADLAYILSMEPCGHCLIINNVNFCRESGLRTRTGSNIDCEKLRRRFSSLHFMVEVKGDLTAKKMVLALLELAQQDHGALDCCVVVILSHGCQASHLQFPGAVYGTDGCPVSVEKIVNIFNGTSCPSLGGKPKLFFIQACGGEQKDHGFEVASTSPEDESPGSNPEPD
T1 sequence (P55211 331-416 limits assumed): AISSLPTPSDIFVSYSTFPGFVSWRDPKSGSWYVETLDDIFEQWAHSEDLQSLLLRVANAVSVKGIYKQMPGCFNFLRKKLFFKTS
Procedure, shortened: (§1)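 Caspase-8 (25 nM), caspase-9 (100 nM) and caspase-10 (20 nM) used Ac-IETD-AMAC; caspase-9 and caspase-10 buffers also had 0.7 M sodium citrate. Caspase-6 (25 nM) used Ac-VEID-AMAC. Fluorescence (ex 320/em 460) was read immediately, and progress curves were fit for kinact and Ki.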

caspase-7 = molecular target: T2, caspase-7 (Homo sapiens, UniProt P55210); details: read-out: kinact/Ki C7
T2 sequence (P55210 24-198 limits assumed): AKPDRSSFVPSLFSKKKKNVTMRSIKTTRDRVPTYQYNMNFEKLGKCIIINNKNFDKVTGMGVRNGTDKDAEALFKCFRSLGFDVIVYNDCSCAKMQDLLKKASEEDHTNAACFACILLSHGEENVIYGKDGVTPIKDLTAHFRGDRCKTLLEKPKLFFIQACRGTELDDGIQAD
T2 sequence (P55210 207-303 limits assumed): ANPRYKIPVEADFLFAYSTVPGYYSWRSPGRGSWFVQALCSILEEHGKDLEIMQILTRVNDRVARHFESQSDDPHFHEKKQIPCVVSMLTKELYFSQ
Procedure, shortened: (§2)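 Continuous fluorogenic inactivation assay with Ac-DEVD-AMAC at 100 μM final. Final enzyme concentrations were 1 nM caspase-3 and 5 nM caspase-7. Enzyme was added to substrate plus inhibitor, and fluorescence (ex 320/em 460) was read immediately. Progress curves were fit to F = -[v₀(1-exp(-kobst))/kobs-Fmax] to give kinact and Ki.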

caspase-6 = molecular target: T3, caspase-6 (Homo sapiens, UniProt P55212); details: read-out: kinact/Ki C6
T3 sequence (P55212 24-179 limits assumed): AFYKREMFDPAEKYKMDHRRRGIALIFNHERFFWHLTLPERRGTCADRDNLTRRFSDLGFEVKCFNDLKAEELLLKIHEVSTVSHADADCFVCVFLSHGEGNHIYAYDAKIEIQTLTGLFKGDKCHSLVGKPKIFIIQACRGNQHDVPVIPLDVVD
T3 sequence (P55212 194-293 limits assumed): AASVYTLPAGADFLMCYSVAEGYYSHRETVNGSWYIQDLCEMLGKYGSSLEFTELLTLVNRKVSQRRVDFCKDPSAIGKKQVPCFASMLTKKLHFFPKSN
Procedure, shortened: as §1

caspase-3 = molecular target: T4, caspase-3 (Homo sapiens, UniProt P42574); details: for kinact/KI: read-out: kinact/Ki C3
T4 sequence (P42574 29-175 limits assumed): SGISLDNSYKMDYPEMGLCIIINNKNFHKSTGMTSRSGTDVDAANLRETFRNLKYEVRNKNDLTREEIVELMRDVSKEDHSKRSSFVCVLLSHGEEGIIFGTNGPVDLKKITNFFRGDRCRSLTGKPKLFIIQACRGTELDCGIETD
T4 sequence (P42574 176-277 limits assumed): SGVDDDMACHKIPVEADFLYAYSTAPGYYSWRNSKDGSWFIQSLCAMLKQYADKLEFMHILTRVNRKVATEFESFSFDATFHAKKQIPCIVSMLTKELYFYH
Procedure, shortened: as §2

caspase-10 = molecular target: T5, caspase-10 (Homo sapiens, UniProt Q92851); details: read-out: kinact/Ki C10
T5 sequence (Q92851 220-415 limits assumed): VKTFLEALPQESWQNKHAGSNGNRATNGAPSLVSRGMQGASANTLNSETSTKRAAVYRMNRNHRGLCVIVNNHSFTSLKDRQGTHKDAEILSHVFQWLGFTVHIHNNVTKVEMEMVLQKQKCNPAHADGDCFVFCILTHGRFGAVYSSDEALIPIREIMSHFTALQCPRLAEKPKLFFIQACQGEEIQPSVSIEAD
T5 sequence (Q92851 416-521 limits assumed): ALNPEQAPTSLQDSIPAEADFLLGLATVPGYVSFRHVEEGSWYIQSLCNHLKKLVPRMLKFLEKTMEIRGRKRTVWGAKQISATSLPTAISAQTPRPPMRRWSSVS
Procedure, shortened: as §1

caspase-8 = caspase-8 (Homo sapiens, UniProt Q14790); details: read-out: kinact/Ki C8
Chain of caspase-8 (Q14790 217-374 limits assumed): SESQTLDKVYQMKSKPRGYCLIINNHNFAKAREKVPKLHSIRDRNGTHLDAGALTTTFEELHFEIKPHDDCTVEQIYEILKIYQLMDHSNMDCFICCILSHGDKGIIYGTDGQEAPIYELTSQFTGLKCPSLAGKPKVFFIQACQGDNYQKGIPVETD
Chain of caspase-8 (Q14790 385-479 limits assumed): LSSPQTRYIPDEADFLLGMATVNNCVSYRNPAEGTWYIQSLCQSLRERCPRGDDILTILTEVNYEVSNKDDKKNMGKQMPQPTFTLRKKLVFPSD
Procedure, shortened: as §1

kinact/KI (caspase-9) | kinact/KI (caspase-7) | kinact/KI (caspase-6) | inactivation rate on caspase-3 as compared to caspase-7 (caspase-3; ratio of kinact/Ki) | kinact/KI (caspase-3) | kinact/KI (caspase-10) | kinact/KI (caspase-8) | Structure (SMILES)
700 M⁻¹ s⁻¹ | 117000 M⁻¹ s⁻¹ | 300 M⁻¹ s⁻¹ | 14 times | 1.62e+06 M⁻¹ s⁻¹ | 1000 M⁻¹ s⁻¹ | 15200 M⁻¹ s⁻¹ | Cc1ccc(C(=O)OCC(=O)[C@H](CC(=O)O)NC(=O)[C@H](Cc2ccccc2)NC(=O)[C@H](Cc2c(F)c(F)c(F)c(F)c2F)NC(=O)[C@H](CC(=O)O)NC(=O)[C@H](Cc2cccnc2)NC(=O)CNC(=O)CNC(=O)CNC(=O)Cn2cc(CCCF)nn2)s1 [Inhibitor 7, (13S,16S,19S,22S,25S)-22-benzyl-16-(carboxymethyl)-1-(4-(3-fluoropropyl)-1H-1,2,3-triazol-1-yl)-25-(2-((5-methylthiophene-2-carbonyl)oxy)acetyl)-2,5,8,11,14,17,20,23-octaoxo-19-((perfluorophenyl)methyl)-13-(pyridin-3-ylmethyl)-3,6,9,12,15,18,21,24-octaazaheptacosan-27-oic acid] (X1-GGG[3Pal]D[Phe(F5)]F-{AspCH2OCO(5-Me-thien-2-yl)})
400 M⁻¹ s⁻¹ | 61000 M⁻¹ s⁻¹ | – | – | 549000 M⁻¹ s⁻¹ | 700 M⁻¹ s⁻¹ | 5600 M⁻¹ s⁻¹ | Cc1ccc(C(=O)OCC(=O)[C@H](CC(=O)O)NC(=O)[C@H](Cc2ccccc2)NC(=O)[C@H](Cc2c(F)c(F)c(F)c(F)c2F)NC(=O)[C@H](CC(=O)O)NC(=O)[C@H](Cc2cccnc2)NC(=O)Cn2cc(CCCF)nn2)s1 [Inhibitor 8, (4S,7S,10S,13S,16S)-13-benzyl-7-(carboxymethyl)-1-(4-(3-fluoropropyl)-1H-1,2,3-triazol-1-yl)-16-(2-((5-methylthiophene-2-carbonyl)oxy)acetyl)-2,5,8,11,14-pentaoxo-10-((perfluorophenyl)methyl)-4-(pyridin-3-ylmethyl)-3,6,9,12,15-pentaazaoctadecan-18-oic acid] (X1-[3Pal]D[Phe(F5)]F-{AspCH2OCO(5-Me-thien-2-yl)})
– | 200 M⁻¹ s⁻¹ | 200 M⁻¹ s⁻¹ | – | 73500 M⁻¹ s⁻¹ | – | – | Cc1ccc(C(=O)OCC(=O)[C@@H](CC(=O)O)NC(=O)[C@@H](Cc2ccccc2)NC(=O)C[C@@H](CC(C)C)NC(=O)[C@@H](CC(=O)O)NC(=O)[C@@H](Cc2cccnc2)NC(=O)CCCCCNC(=O)CCCCCNC(=O)CCCc2cn(CCF)nn2)s1 [Inhibitor 1, (3R,6R,10R,13R,16R)-6-benzyl-13-(carboxymethyl)-35-(1-(2-fluoroethyl)-1H-1,2,3-triazol-4-yl)-10-isobutyl-3-(2-((5-methylthiophene-2-carbonyl)oxy)acetyl)-5,8,12,15,18,25,32-heptaoxo-16-(pyridin-3-ylmethyl)-4,7,11,14,17,24,31-heptaazapentatriacontanoic acid] ({X3-Ahx-Ahx}-[d3Pal][dD][d(β3hL)][dF]-X4)
– | 1000 M⁻¹ s⁻¹ | 5400 M⁻¹ s⁻¹ | – | 206000 M⁻¹ s⁻¹ | – | – | Cc1cccc(C)c1C(=O)OCC(=O)[C@@H](CC(=O)O)NC(=O)[C@@H](Cc1ccccc1)NC(=O)C[C@@H](CC(C)C)NC(=O)[C@@H](CC(=O)O)NC(=O)[C@@H](Cc1cccnc1)NC(=O)CCCCCNC(=O)CCCCCNC(=O)CCCc1cn(CCF)nn1 [Inhibitor 3, (3R,6R,10R,13R,16R)-6-benzyl-13-(carboxymethyl)-3-(2-((2,6-dimethylbenzoyl)oxy)acetyl)-35-(1-(2-fluoroethyl)-1H-1,2,3-triazol-4-yl)-10-isobutyl-5,8,12,15,18,25,32-heptaoxo-16-(pyridin-3-ylmethyl)-4,7,11,14,17,24,31-heptaazapentatriacontanoic acid] ({X3-Ahx-Ahx}-[d3Pal][dD][d(β3hL)][dF]-X5)
